The source made the active and inactive calls. The calls are words filed in the database; no cut-off is given here.
Experiments:
[1] = Displacement of [3H]kainate from high affinity kainate receptor in rat cortical membrane; format: cell membranes
[2] = target: Glutamate NMDA receptor; assay: Displacement of [3H]glycine from NMDA receptor in rat cortical synaptical membrane; format: cell membranes
[3] = Displacement of [3H]AMPA from AMPA receptor in rat cortical synaptical membrane; format: cell membranes
[4] = Antagonist activity at AMPA receptor in mouse cortical wedge assessed as inhibition of S-AMPA-induced membrane depolarization by electrophysiological assay; format: functional
[5] = target: Glutamate NMDA receptor (Rattus norvegicus) (UniProt P35439+Q00959+Q00960+Q00961+Q62645+Q8VHN2+Q9R1M7); assay: Displacement of [3H]glycine from NMDA receptor in rat cortical synaptical membrane at 100 uM; format: cell membranes
Outline: (§1)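 Rat cortical membranes, test compound at 100 µM single concentration. Diluted in buffer from a 1 mM stock in 50% DMSO. Result given as percent inhibition of specific radioligand binding. Determinations were done in triplicate, 3–4 separate experiments.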

[6] = (§2) Neuroprotective activity in organotypic Wistar rat hippocampal CA1 region slices assessed as protection from oxygen-deprivation-induced neuronal damage at 30 uM dosed during 30 mins insult and subsequent 24 hrs recovery period by propidium iodide staining-based fluorescence analysis (reference value: 57 +/- 8%); format: functional
[7] = species on record: Mus musculus; assay: Antagonist activity at NMDA receptor in mouse cortical wedge assessed as inhibition of NMDA-induced membrane depolarization at 10 uM by electrophysiological assay; format: functional
Outline: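 Mouse cortical wedge preparation; antagonism measured as inhibition of depolarization evoked by NMDA, with test compound at 10 µM.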

[8] = Antagonist activity at NMDA receptor in mouse cortical wedge assessed as inhibition of NMDA-induced membrane depolarization by electrophysiological assay; format: functional
[9] = species on record: Rattus norvegicus; assay: Displacement of [3H]kainate from kainate receptor in rat cortical membrane at 100 uM; format: cell membranes; outline: as §1
[10] = species on record: Rattus norvegicus; assay: Displacement of [3H]AMPA from AMPA receptor in rat cortical synaptical membrane at 100 uM; format: cell membranes; outline: as §1
[11] = as §2, with “at 1” for “at 30”; format: functional
[12] = test system: Mus musculus; assay: Anticonvulsant activity in Swiss albino mouse assessed as protection from PTZ-induced seizures at 30 mg/kg, po administered 30 mins before PTZ challenge measured after 30 mins; format: functional
Outline: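 Male Swiss albino mice (23–30 g), housed 15 per cage, 23 ± 1 °C, 12 h light/dark. Test drug dispersed in 1% sodium carboxymethylcellulose and given orally in 10 ml/kg. PTZ given 90 mg/kg s.c. 30 min later. Clonic generalized convulsions scored over 30 min, expressed as % protection.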

[13] = Antagonist activity at kainate receptor in Wistar rat acute hippocampal CA1 region slices assessed as reduction of kainate-induced field excitatory postsynaptic potential suppression at 1 uM by electrophysiological analysis relative to untreated pre-drug level (reference value: 52.1 +/- 15.3%); format: functional, Hippocampus; design: scale not given: the % may be the effect or the level left
[14] = test system: Hippocampus; assay: Neuroprotective activity in Wistar rat acute hippocampal CA1 region slices assessed as protection from oxygen glucose deprivation-induced anoxic depolarization at 5 uM administered 15 mins before and during 7 mins oxygen glucose deprivation challenge; format: functional
Outline: (§3)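 Acute rat hippocampal slices superfused with aCSF, compound in DMSO (final under 0.001%). Applied 15 min before and during 7-min OGD. Anoxic depolarization recorded in CA1 as negative DC voltage shift, with loss of fepsp followed on reperfusion with oxygenated glucose-containing aCSF. n = 3 (1 µM) or 6 (5 µM).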

[15] = Antagonist activity at kainate receptor in Wistar rat acute hippocampal CA1 region slices assessed as reduction in field excitatory postsynaptic potential amplitude at basal conditions at 5 uM by electrophysiological analysis; format: functional; conditions: Hippocampus
[16] = Antagonist activity at kainate receptor in Wistar rat acute hippocampal CA1 region slices assessed as reduction in field excitatory postsynaptic potential amplitude at basal conditions at 1 uM by electrophysiological analysis; format: functional; conditions: Hippocampus
[17] = test system: Hippocampus; assay: Neuroprotective activity in Wistar rat hippocampal CA1 region assessed as change in field excitatory postsynaptic potential at basal conditions at 1 to 5 uM by electrophysiological analysis; format: functional, tissue-based
[18] = test system: Hippocampus; assay: Neuroprotective activity in Wistar rat acute hippocampal CA1 region assessed as protection from oxygen glucose deprivation-induced anoxia depolarization at 1 uM administered 15 mins before and during 7 mins oxygen-deprivation challenge; format: functional, tissue-based; outline: as §3

Structure (SMILES)	IC50 [1]	Ki [2]	Ki [3]	IC50 [4]	Imax [5]	other results
O=c1[nH]c2cc(Cl)c([N+](=O)[O-])cc2c(=O)n1O	19.1 µM	1.1 µM	1.3 µM	–	–	–
NS(=O)(=O)c1cccc2c1c([N+](=O)[O-])cc1nc(O)c(O)nc12 [NBQX]	7 µM	–	0.07 µM	0.2 µM	3%	Activity [6]: 20%; inhibition [7]: inactive
Nc1cc2c(=O)n(O)c(=O)[nH]c2cc1C(F)(F)F	32 µM	6.1 µM	6.1 µM	–	–	–
O=Cc1ccn(-c2cc3c(=O)n(O)c(=O)[nH]c3cc2C(F)(F)F)c1	4.2 µM	0.8 µM	0.72 µM	1.5 µM	–	IC50 [8]: 7 µM
O=C(O)c1ccn(-c2cc3c(=O)n(O)c(=O)[nH]c3cc2C(F)(F)F)c1	17.3 µM	5.1 µM	0.46 µM	2.9 µM	–	IC50 [8]: > 50 µM
O=c1[nH]c2cc(C(F)(F)F)c(-n3cccc3)cc2c(=O)n1O	–	–	126 µM	–	32%	Imax [9]: 10%
O=C(O)c1cc(O)c2c(Cl)cc(Cl)cc2n1	–	0.08 µM	–	52 µM	–	Imax [9]: 8%; Imax [10]: 5%; IC50 [8]: 4.7 µM
O=c1[nH]c2cc(C(F)(F)F)ccc2c(=O)n1O	37.6 µM	0.85 µM	4.8 µM	–	–	–
COn1c(=O)[nH]c2cc(C(F)(F)F)c(-n3cnnc3)cc2c1=O	–	–	20 µM	–	21%	Imax [9]: 0%
O=c1[nH]c2cc(C(F)(F)F)c([N+](=O)[O-])cc2c(=O)n1O	7 µM	1.3 µM	0.26 µM	–	–	–
O=c1[nH]c2cc(C(F)(F)F)c(-n3cnnc3)cc2c(=O)n1O	–	6.5 µM	–	–	–	Activity [11]: 29%; Activity [12]: 65.5%
O=C(O)c1ccccc1C(=O)Nc1cc2c(=O)n(O)c(=O)[nH]c2cc1Cl	–	–	–	–	–	Activity [13]: 85.8%; Activity [14]: 92.2%; inhibition at 5 µM [15]: 39.6%; inhibition at 1 µM [16]: 19.2%; Activity [17]: Active; Activity [18]: inactive
O=C(O)c1ccccc1C(=O)Nc1cc2c(=O)n(O)c(=O)[nH]c2cc1C(F)(F)F	25 µM	–	–	–	10%	Imax [10]: 8%
